Assay outcomes (PubChem)
Only a sample is shown.
PGC1a acetyl up: compounds raising PGC1a acetylation signal, primary screen, PGC1a modulator project, cell-based, U2OS, AlphaScreen, signal-increasing mode; overnight; activation, % at 15.6 µM; actives 0.21% (n = 350,000);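 active = every replicate reaching activation of at least 50%, whatever the mean replicate activation; inconclusive = replicates that disagree or another doubt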;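 also: hits raise the AlphaScreen acetylation signal above neutral controls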
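detection = AlphaScreen lysate read | assay system = U2OS cells expressing flag-PGC1a plus GCN5 | input = 7000 cells/well | dosing = one concentration | times = compound overnight at 37 °C, each detection step 1 h RT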
Hep G6PC suppr: suppressors of forskolin-stimulated G6PC mRNA, dose response, PGC-1a acetylation activator project, cell-based, hepatocytes, RT-qPCR, cherry-picked samples. shares compounds with PGC1a acetyl up. primary mouse hepatocytes. G6PC suppression (normalized activity, % of positive control; higher = more suppression), % at 26 µM. 240 tested, under 10 active;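 active = dose curves showing G6PC suppression whose half-maximal dose is at most twice the top valid dose; inconclusive = flat curves with moderate negative activity, or unreliable fits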;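 also: G6PC expression relative to GAPDH housekeeping gene as delta delta Ct; 0% = median of neutral control wells and 100% = median of positive control wells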
Hep PCK1 suppr: suppression of PCK1 mRNA in primary hepatocytes, dose response, PGC-1a acetylation activator project, cell-based, primary mouse hepatocytes, RT-qPCR, cherry-pick | shares compounds with PGC1a acetyl up | forskolin-stimulated | PCK1 expression decrease, unspecified at 26 µM | 230 tested, under 10 active | AID 743465, 2014;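 active = compounds lowering PCK1 expression whose fitted half-maximal concentration is at most twice the top tested dose; inconclusive = flat fit with moderate opposite-direction effect, or poor fit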;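 also: values are delta delta Ct of PCK1 relative to GAPDH; higher delta delta Ct means lower PCK1 expression so positive values indicate hits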
PGC1a hep suppr: suppression of PGC-1a mRNA in primary hepatocytes, dose response, PGC-1a acetylation activator project, cell-based, primary mouse hepatocytes, RT-qPCR, cherry-pick; AID 743467, 2014; max activity (PGC-1a expression decrease), %; 240 tested, under 10 active; shares compounds with PGC1a acetyl up; PGC-1a mRNA qPCR, forskolin; top dose 26 µM;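 active = compound lowering PGC-1a expression with fitted half-maximal concentration at most twice its top tested dose; inconclusive = flat curve with moderate opposite-direction effect, or poor fit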;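 also: 0% = neutral control wells median and 100% = positive control wells median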
* marks the source's active call; other numbers are inactive results; i = inactive; ? = inconclusive; [ ] = remark or other dose.

SMILES | PGC1a acetyl up | others
CC(C)C(=O)Nc1ccc(NC(=O)c2ccc([N+](=O)[O-])cc2Cl)cc1 | -52
COc1cc(Cl)c(S(=O)(=O)N2CC(C)OC(C)C2)cc1Cl (configuration not stated) | 89*
O=S(=O)(c1ccc(Cl)cc1)N1[C@@H]2CNC[C@H]1C2c1ccc(-c2cccc(F)c2)cc1 (some centres not stated) | 80* | Hep G6PC suppr=10;Hep PCK1 suppr=47;PGC1a hep suppr=110
COc1c(O)cc(O)c2c(=O)cc(-c3ccccc3)oc12 | 64*
Cc1ccccc1Cn1nc(C)c(NC(=O)c2cc(-c3cccs3)on2)c1C | -47
O=C(NCc1ccco1)c1ccc(Cn2c(=O)c3ccccc3n(Cc3ccc(Cl)cc3)c2=O)cc1 | 88*
COc1cc(CN2C[C@@H]3N[C@H](C2)C3c2ccc(/C=C/c3ccccc3)cc2)cc(OC)c1 (some centres not stated) | 89*
O=C(c1ccc(F)cc1)N(C(=O)c1ccc(F)cc1)c1ncccn1 | -43
NC(=S)N/N=C/c1cccc(O)c1O | 76*
COc1cc(CC(=O)OC2CCOC2=O)cc(OC)c1OC (configuration not stated) | 57*
CSc1n[nH]c(NCc2ccccc2)n1 | -42
CCCn1c(-c2ccccc2)cc(SC)c(C#N)c1=O | -93
COc1ccc(CC2C(=O)NC(C)C(=O)N(C)C3Cc4ccc(cc4)Oc4cc(ccc4O)CC(C(=O)NC(C)C(=O)NC(C)C(=O)N2C)N(C)C3=O)cc1 (configuration not stated) | -70
CCOc1ccc(N(C)S(=O)(=O)c2cc(-c3cc(C)no3)ccc2C(C)C)cc1 | 65* | PGC1a hep suppr=?
C[C@@H]1CN([C@@H](C)CO)S(=O)(=O)c2ccc(-c3ccccc3)cc2O[C@@H]1CN(C)C(=O)c1ccccc1F | -42
Cc1cc(OCC(=O)O/N=C(\N)c2ccccc2)cc(C)c1Cl | -59
CC1CN(C2CCN(C(=O)c3cccc(Cl)c3)CC2)CC(C)O1 (configuration not stated) | -48
CC(C)C(c1nnnn1Cc1ccccc1)N(Cc1ccco1)Cc1cccs1 (configuration not stated) | 91* | Hep G6PC suppr=316;Hep PCK1 suppr=67;PGC1a hep suppr=95
O=C(N[C@@H]1CC[C@@H](CCNS(=O)(=O)c2ccccc2Cl)O[C@@H]1CO)c1ccc(F)cc1 | -48
CCN(CC)c1ccc(N)cc1S(=O)(=O)Nc1ccccc1OC | 57* | Hep G6PC suppr=-10;Hep PCK1 suppr=79;PGC1a hep suppr=25
C[C@@H]1CN([C@@H](C)CO)C(=O)c2c(c3ccccc3n2C)-c2ccccc2CO[C@@H]1CN(C)C(=O)c1ccc(F)cc1 | 117* | Hep G6PC suppr=35;Hep PCK1 suppr=151;PGC1a hep suppr=207
Cc1cc(C(=O)CSc2nnc(-c3ccccc3)o2)c(C)n1CC1COc2ccccc2O1 (configuration not stated) | -51
Cc1ccc(S(=O)(=O)N2CCCC2)cc1C(=O)O | -59
O=C(Nc1nc2ccsc2c(=O)s1)C1CCC1 | -65
CCOC(=O)C1(Cc2ccccc2)CCN(Cc2cccc(OC)c2O)CC1 | 84* | Hep G6PC suppr=20;Hep PCK1 suppr=39;PGC1a hep suppr=?
SMILES | PGC1a acetyl up | others
CC1(Cc2ccc(Cl)cc2)C(=O)Nc2c(Cl)ccc(Cl)c21 (configuration not stated) | 80* | Hep G6PC suppr=-63;PGC1a hep suppr=?
Cc1ccc(C(=O)N2CCN(c3ccc(NC(=O)c4ccc(Br)o4)cc3)CC2)cc1 | ? | Hep G6PC suppr=-37;Hep PCK1 suppr=-21;PGC1a hep suppr=63
Cc1ccc(-c2nnc(N3CCN(C(=O)COc4ccccc4)CC3)c3ccccc23)cc1 | 94* | Hep G6PC suppr=360;PGC1a hep suppr=121
O=C1C=CCCN1S(=O)(=O)/C=C/c1ccccc1 | -59
CCOC(=O)C(C)n1cnc2c(nnn2-c2ccc(C)cc2)c1=O (configuration not stated) | -67 | Hep G6PC suppr=52;Hep PCK1 suppr=-31[8 µM];PGC1a hep suppr=?
c1ccc(C(c2nnnn2Cc2cccs2)N2CCN(C3CCCC3)CC2)cc1 (configuration not stated) | -42 | Hep G6PC suppr=27;Hep PCK1 suppr=34;PGC1a hep suppr=38
Cc1cc(C)c2nc(N(CCCN(C)C)C(=O)c3ccc(S(=O)(=O)N4CCCCCC4)cc3)sc2c1 | 64* | Hep G6PC suppr=i;Hep PCK1 suppr=183;PGC1a hep suppr=41
Cc1cc(C)nc(NC(=S)Nc2ccccc2)n1 | -60
CCOC(=O)c1c(NC(=O)/C=C/C(=O)O)sc(C)c1-c1ccc(C(C)(C)C)cc1 | -47
COc1ccc(CCNc2ccc(C(CC(N)=O)NC(=O)c3cc(C)cc(C)c3)cc2[N+](=O)[O-])cc1 (configuration not stated) | -46
C[C@H]1CN([C@@H](C)CO)C(=O)c2cccc(NC(=O)Nc3ccc(C(F)(F)F)cc3)c2O[C@H]1CN(C)C(=O)Nc1cccc2ccccc12 | -47
Cc1ccc(NC(=O)CN2CCC(NC(=O)Cc3ccccc3)CC2)c(C)c1 | 141* | Hep G6PC suppr=23;Hep PCK1 suppr=14;PGC1a hep suppr=38
CC(C)CCC1=NN(C(=O)c2ccco2)C(O)(C(F)(F)F)C1 (configuration not stated) | -44
O=C1C2C3C=CC(C4CC34)C2C(=O)N1/N=C/c1c[nH]c2ccccc12 (configuration not stated) | -106
COc1cccc(Cn2c(NCc3cccnc3)nc3c2c(=O)n(C)c(=O)n3C)c1 | -71
CC(=O)c1ccc(NC(=O)N2CCc3ccccc3C2)cc1 | 269* | Hep G6PC suppr=45;Hep PCK1 suppr=-13;PGC1a hep suppr=45
COc1ccc(Cn2nnnc2CN(Cc2cc3ccc(C)cc3[nH]c2=O)C2CCCC2)cc1 | -42
Cc1c(OCc2ccc(C(=O)O)cc2)ccc2c(-c3ccccc3)cc(=O)oc12 | -44 | Hep G6PC suppr=24;Hep PCK1 suppr=45;PGC1a hep suppr=54
COc1ccc(-n2c(SCC#N)nnc2-c2cccnc2)cc1 | -43
COCCCNC(=O)c1ccc(Cn2c(=O)c3ccccc3n(Cc3ccccc3C)c2=O)cc1 | -52
Cc1ccc(-n2c(O)c(C=NC3CCS(=O)(=O)C3)c3ccccc3c2=O)c(C)c1 (configuration not stated) | -57
COc1cccc(-c2nn(-c3ccccc3)cc2CN(C)C(C)c2ccncn2)c1 (configuration not stated) | -41
O=C(CSc1nnc(-c2ccccc2)n1-c1ccc(Cl)cc1)N/N=C/c1ccccc1C(=O)O | -45
O=C(CC1CC1)N[C@@H]1CC[C@H](CCNS(=O)(=O)c2ccc(Cl)cc2)O[C@H]1CO | -64
COCCCNC(=O)c1cc(=O)n(Cc2ccc(Cl)cc2)c2ccccc12 | -45
SMILES | PGC1a acetyl up | others
O=C(Cc1ccccc1)Nc1ccc(NC(=O)c2ccco2)nc1 | ? | Hep G6PC suppr=-6;Hep PCK1 suppr=-48;PGC1a hep suppr=84
CC(C)(C)Cc1nnc(NS(=O)(=O)c2ccc(F)cc2)s1 | -43
COc1ccc(Cl)cc1NC(=O)NCC1CCN(C(=O)OC(C)(C)C)CC1 | -50
C[C@@H]1CN([C@@H](C)CO)C(=O)c2cc(NS(=O)(=O)c3ccc(F)cc3)ccc2O[C@@H]1CN(C)S(=O)(=O)c1ccc(Cl)cc1 | -43
C[C@@H]1CN([C@H](C)CO)C(=O)c2c(c3ccccc3n2C)-c2ccccc2CO[C@@H]1CN(C)C(=O)[C@H](C)c1ccccc1 | 133* | Hep G6PC suppr=20;Hep PCK1 suppr=40;PGC1a hep suppr=91
COc1cc(-c2cnc3c(NC(C)=O)cc(-c4ccccc4CN(C)C)cn23)cc(OC)c1OC | ? | Hep G6PC suppr=505;Hep PCK1 suppr=84;PGC1a hep suppr=55
CCOC(=O)c1ccc(NC(=O)Nc2ccc(F)cc2)cc1 | -45
